# Screening results: PubChem BioAssay, several laboratories
# Glyco luc inh: N-linked glycosylation inhibition; D54 ERlucT glycosylation luciferase reporter, 24 h; percent of 100 nM tunicamycin response; reporter increase, % at 12.5 µM; hit rate 0.23% among 360,000;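 active = mean luciferase reporter signal, scaled so untreated is 0 and the glycosylation-blocking control 100, at or above a set limit in every replicate; inconclusive = mean reaches the limit but not every replicate does; inactive = mean below the limit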;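 note: luciferase carries N-glycosylation sites so blocking glycosylation raises the light; 0% = median of neutral control wells and 100% = median of 100 nM tunicamycin wells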
# Xi reactivation: X-chromosome reactivation activator | XiGFP mouse fibroblasts, % GFP-positive cells imaging, 3 d; cells co-treated with 5-aza-dC sensitizer; scaled so ellipticine positive control = 100% | activation, % at 7.58 µM | hit rate 0.055% among 360,000 | AID 743238;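 active = mean normalized replicate activation at least 10% and every replicate at or above 10%; inconclusive = only one of the two criteria met; inactive = mean below 10% and not all replicates reach 10%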;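 note: 0% = median of on-plate neutral control wells and 100% = ellipticine 6 µM median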
#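 assay system = SV40-immortalized XiGFP fibroblast cells, line 68-5-11 | buffer or medium = DMEM plus 5-aza-dC sensitizer | doses = single-point pinned compound dosing | times = 3-day compound exposure, then 15 min fixation at room temperature | benchmarks = positive control ellipticine, 6 µM final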
# Vif inh: blocks HIV Vif function. HEK293T cells, Vif self-association by quenched fluorescence, imaging, 24 h. inhibition, % at 7.49 µM. hit rate 0.35% among 340,000; in the data active = inhibition above about 50%, passing the limit was not always enough; inconclusive = no clear call, values can overlap the other calls; inactive = below about 31%
# NPR2 activator: GC-B (human) receptor activation; HEK293-GC-B cells, CNP EC30, cGMP TR-FRET; 0% at EC30 CNP, 100% saturating CNP; hit rate 0.11% among 370,000; activation, % at 10 µM; AID 1920062;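 active = activation at 10 µM reaching about 35% in either raw or pattern-adjusted values, limit read from the data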
# CaV13 ICDI inh: Disruptors of the CACNA1D IQ motif to Ca2+-dependent inactivation inhibitor domain association, primary screening, Förster resonance energy transfer in intact living … | hit rate 0.098% among 340,000 | inhibition, % at 12.3 µM | HEK cells, CFP/YFP FRET ICDI-IQ, plate reader, 10 min; percent FRET-ratio fall versus neutral wells | AID 743397;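 active = mean replicate inhibition of at least 30% and at least 1% of replicates passing that level; inconclusive = only one of the two criteria is met; inactive = neither criterion is met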;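 note: 0% = median of the neutral control wells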
# NPR1 activator: GC-A (human) enzyme activation | P16066 | HEK293 GC-A cells, cGMP TR-FRET, EC30 ANP; 0% at EC30 ANP, 100% saturating ANP | activation, % at 10 µM | hit rate 0.14% among 370,000 | AID 1671463; in the data active = activation above about 40%
# * marks the source's active call; other numbers are inactive results; i = inactive; ? = inconclusive; . = not tested or not shown; + = active, no number. Shown are actives, neighbours in structure and some others; about 0.7% of the full set was active somewhere.
SMILES,Glyco luc inh,Xi reactivation,Vif inh,NPR2 activator,CaV13 ICDI inh,NPR1 activator
Fc1c(F)c(F)c(/C=N/NC(=S)Nc2cccnc2)c(F)c1F,3,0,-9,1,-5,58*
CC(C)C1Nc2ccc(C(=O)NCCCN3CCOCC3)cc2NC1=O (stereo not drawn),1,.,55*,.,.,.
COc1ccc(-c2nc3cnccn3c2Nc2ccc3c(c2)OCO3)cc1,-1,0,-4,47*,-8,52*
COc1ccc(NC(=O)Nc2ccc3c(c2)CC(=O)N([C@@H](C)CO)C[C@H](C)[C@@H](CN(C)C(=O)Nc2ccccc2)O3)cc1,.,-1,.,.,.,.
CCCCN1/C(=C/c2ccc3ccccc3[n+]2CC)Sc2ccccc21,14,.,0,.,.,.
O=C(C1CCCC1)N1CC2(C1)[C@H](c1ccccc1)[C@@H](CO)N2CC1CC1,.,0,.,.,.,.
COc1ccc(Cc2nnc(Nc3ccccc3)s2)cc1Br,0,0,107*,10,-3,6
NC(=O)c1nsc(C(=O)N(Cc2ccco2)C(C(=O)NCc2ccc(F)cc2)c2ccc(O)cc2)c1N (stereo not drawn),-2,0,-12,-9,-7,-21
c1nc(NCc2ccc3c(c2)OCO3)c2cc(-c3ccoc3)ccc2n1,-13,0,-1,46*,3,42*
O=C(/C(=C\c1ccccc1)c1nc2ccccc2[nH]1)c1ccc(Cl)cc1,34*,0,2,-17,-6,-31
CCOC(=O)C1=c2/c(=C/c3ccncc3)c(N)c(C(=O)OC)n2C(=O)C(c2ccncc2)S1 (stereo not drawn),0,116*,11,-14,-2,-27
C[C@@H]1CN([C@@H](C)CO)S(=O)(=O)c2ccc(C#CC3CC3)cc2O[C@H]1CN(C)C,.,-1,.,.,.,.
CC(=O)c1ccc(OC(=O)C(CCS(C)(=O)=O)N2C(=O)c3ccccc3C2=O)cc1 (stereo not drawn),2,.,81*,0,-8,-5
COc1ccc(-c2cnc3c(c2)C(=O)N([C@H](C)CO)C[C@@H](C)[C@H](CN(C)S(C)(=O)=O)O3)cc1,.,0,.,.,.,.
CCOc1ccc(NC(=O)CNC(=O)c2nn(-c3ccc(OC)c(OC)c3)c(=O)c3ccccc23)cc1,-1,0,-10,-4,-1,9
COc1ccc(C=C(c2nc3ccccc3s2)c2nc3ccccc3s2)cc1O,29*,.,-1,-10,-11,-5
C[C@H](CO)N1C[C@H](C)[C@@H](CN(C)C(=O)C2CCC2)Oc2cc(Br)ccc2S1(=O)=O,.,-1,.,.,.,.
O=C(Nc1ccc(F)cc1)N[C@H]1CC[C@@H](CCn2cc(-c3ccccc3F)nn2)O[C@H]1CO,.,0,.,.,.,.
Cc1oc(/N=C/c2ccccc2O)c(C#N)c1C,1,.,37,5,-8,-2
c1ccc(Nc2ccc3c4c(cccc24)CC3)cc1,-5,.,111*,-8,-5,4
COC(=O)COc1ccc(/C=N/NC(=O)CN(c2ccccc2OC)S(=O)(=O)c2ccccc2)cc1,-11,0,57*,-6,-3,-8
Cc1ccc(S/C=C\C(=O)c2ccccc2)cc1,47*,.,6,1,-8,8
C[C@H]1CN([C@@H](C)CO)C(=O)c2cccc(NC(=O)CCCCCC(=O)Nc3ccccc3N)c2O[C@@H]1CN(C)Cc1ccccc1,.,-1,.,.,.,.
C[C@@H]1CCCCO[C@H](CN(C)C)[C@@H](C)CN([C@@H](C)CO)C(=O)c2cc(NC(=O)NC3CCCCC3)ccc2O1,.,0,.,.,.,.
COc1ccc(NS(=O)(=O)c2cc(OC)ccc2OC)cc1,0,0,-3,-9,-2,-12
SMILES,Glyco luc inh,Xi reactivation,Vif inh,NPR2 activator,CaV13 ICDI inh,NPR1 activator
O=C(c1ccc(Br)cc1)c1cc([N+](=O)[O-])ccc1N1CCCCC1,4,.,63*,-4,-7,-12
CNc1c(N)c(=O)oc2ccccc12,-1,0,10,4,-5,-5
CCC(C)Sc1cc(-c2nc3ccc(Cl)cn3c2NC2CCCCC2)ccc1OC (stereo not drawn),-9,1,-5,29,-13,40
CCC(=O)N1C[C@H]2[C@@H](c3ccccc31)[C@H](CO)N2C(=O)Nc1ccccc1F,.,0,.,.,.,.
CCC(C)(C)C(=O)O[C@H]1C[C@@H](C)C=C2C=C[C@H](C)[C@H](CC[C@@H]3C[C@@H](O)CC(=O)O3)[C@H]21,45*,0,5,3,-4,0
CCN1/C(=C/c2ccc3cc(C)ccc3[n+]2CC)Sc2cc(C)ccc21,?,102*,i,0,-6,-9
COC(=O)\C(C(C)=O)=C(/C=C/C=C/N(C)C)N(C)C,2,.,62*,6,-2,-3
Cc1cccc([C@@H]2[C@@H]3C(=O)N(Cc4ccccc4)C(=O)[C@@H]3[C@]3(Cc4ccccc4)C(=O)N(c4ccccc4)C(=O)N23)c1,?,0,0,-16,-11,-13
COc1ccc(NC(=O)Nc2ccc3c(c2)[C@H]2C[C@H](CC(=O)N4CCCCC4)O[C@@H](CO)[C@H]2O3)cc1,.,0,.,.,.,.
CCS(=O)(=O)c1nc(S(=O)(=O)c2ccc(C)cc2)c(NCCCN2CCCC2=O)s1,-1,0,-6,0,-5,-2
CCC(=O)N[C@H]1CC[C@H](CCn2cc(C3CC3)nn2)O[C@@H]1CO,.,0,.,.,.,.
Nc1ccc(S(=O)(=O)c2ccc(N)nc2)cc1,-2,0,57*,0,-7,4
COC(=O)c1cc(OC)c(OC)cc1NC(=S)NC(=O)c1ccco1,40*,0,-10,-4,-14,1
CO[C@@H]1CN(C)C(=O)c2cc(NC(=O)Nc3ccccc3Cl)ccc2OC[C@H](C)NC[C@@H]1C,.,0,.,.,.,.
CC1CC(C)CN(CCCNC(=O)CCC(=O)N2CC(C)Oc3ccccc32)C1 (stereo not drawn),-1,0,1,-5,38*,-1
CN(C)S(=O)(=O)c1ccc2c(c1)C(=O)c1cc(S(=O)(=O)N(C)C)ccc1CC2,2,0,-1,2,-2,-2
C[C@@H]1CN([C@H](C)CO)C(=O)c2cc(NC(=O)Nc3cccc4ccccc34)ccc2O[C@@H](C)CCCCO[C@H]1CN(C)Cc1ccccc1,.,0,.,.,.,.
COCCN(C(=O)c1ccc2c(c1)C(=O)N(c1ccccc1Cl)C2=O)c1c(N)n(CC(C)C)c(=O)[nH]c1=O,1,142*,3,-1,-7,-2
